Activity calls are given as the source filed them.
Columns and labels:
[1] = Cytotoxicity against pig LLC-PK11 cells upto 50 uM by neutral red assay; type: cell-based, Sus scrofa
Method in brief: (§1)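 Neutral red uptake assay. Purified compounds were tested up to 50 μM and the methanol extract up to 50 μg/mL. The panel was normal Vero monkey kidney fibroblasts and LLC-PK11 pig kidney epithelial cells, plus solid tumour lines HepG2, SK-MEL, KB, BT-549 and SK-OV-3.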

BT-549 = experiment: Cytotoxicity against human BT549 cells upto 50 uM by neutral red assay; type: functional, cell-based; method in brief: as §1
Vero = experiment: Cytotoxicity against african green monkey Vero cells upto 50 uM by neutral red assay; type: cell-based; conditions: chlorocebus sabaeus; method in brief: as §1
SK-OV-3 = experiment: Cytotoxicity against human SKOV3 cells upto 50 uM by neutral red assay; type: functional, cell-based; method in brief: as §1
HepG2 = experiment: Cytotoxicity against human HepG2 cells upto 50 uM by neutral red assay; type: functional, cell-based; method in brief: as §1
[2] = biological target: Transcription factor Sp1 (Homo sapiens) (UniProt P08047); experiment: Inhibition of SP1-dependent luciferase expression
Method in brief: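 Counter-screen in SW1353 cells for inhibition of luciferase expression from a control plasmid driven by Sp-1. It runs alongside the PMA-induced NF-κB transcription assay to exclude nonspecific or cytotoxic effects.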

SW1353 [3] = experiment: Cytotoxicity against human SW1353 cells by neutral red assay; type: cell-based
KB = experiment: Cytotoxicity against human KB cells upto 50 uM by neutral red assay; type: functional, cell-based; method in brief: as §1
SK-MEL = experiment: Cytotoxicity against human SK-MEL cells upto 50 uM by neutral red assay; type: functional, cell-based; method in brief: as §1
HL-60 [4] = experiment: Antioxidant activity in human HL60 cells assessed as inhibition of relative oxygen species generation by DCFH-DA method; type: functional, cell-based
Method in brief: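 Intracellular reactive oxygen species generation was measured in myelomonocytic HL-60 cells by the DCFH-DA method. IC50 values were derived, and vitamin C served as positive control. Cytotoxicity in HL-60 cells was checked up to 62.5 μM within this assay.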

SW1353 [5] = experiment: Antiinflammatory activity in PMA-stimulated human SW1353 cells assessed as inhibition of NF-kappaB activation; type: functional, cell-based
Method in brief: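 SW1353 cells were stimulated with PMA, and inhibition of NF-κB-mediated transcription was scored as IC50. Parthenolide was the positive control. Specificity was checked against a Sp-1-dependent luciferase control plasmid.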

HL-60 [6] = experiment: Cytotoxicity against human HL60 cells by neutral red assay; type: cell-based

Transcription factor Sp1 (Homo sapiens), sequence (P08047 whole entry): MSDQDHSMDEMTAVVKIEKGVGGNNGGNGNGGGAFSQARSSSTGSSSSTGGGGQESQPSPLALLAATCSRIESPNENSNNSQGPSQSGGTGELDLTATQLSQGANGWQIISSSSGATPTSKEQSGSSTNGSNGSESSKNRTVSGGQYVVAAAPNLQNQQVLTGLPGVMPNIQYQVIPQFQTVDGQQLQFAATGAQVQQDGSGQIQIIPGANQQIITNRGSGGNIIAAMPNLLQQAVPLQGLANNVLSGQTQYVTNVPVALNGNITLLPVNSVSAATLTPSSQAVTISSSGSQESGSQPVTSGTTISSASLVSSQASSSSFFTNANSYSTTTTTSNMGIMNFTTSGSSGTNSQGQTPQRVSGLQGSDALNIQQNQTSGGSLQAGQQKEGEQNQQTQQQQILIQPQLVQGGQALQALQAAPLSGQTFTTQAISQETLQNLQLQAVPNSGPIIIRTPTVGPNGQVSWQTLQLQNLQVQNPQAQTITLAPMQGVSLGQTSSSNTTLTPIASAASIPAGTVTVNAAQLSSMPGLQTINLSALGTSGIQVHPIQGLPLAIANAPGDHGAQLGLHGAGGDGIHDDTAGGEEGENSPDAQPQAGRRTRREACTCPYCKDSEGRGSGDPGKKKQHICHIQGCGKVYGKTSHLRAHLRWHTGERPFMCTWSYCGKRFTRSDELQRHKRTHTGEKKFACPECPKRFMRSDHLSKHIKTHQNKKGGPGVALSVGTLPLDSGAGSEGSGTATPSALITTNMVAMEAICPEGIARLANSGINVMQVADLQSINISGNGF

C[C@H]1[C@H](C)CC[C@]2(C(=O)O)CC[C@]3(C)C(=CC[C@@H]4[C@@]5(C)CC[C@H](O)C(C)(C)[C@@H]5CC[C@]43C)[C@H]12 [URSOLIC ACID]
inactive: Activity (BT-549) | Activity (SK-OV-3) | Activity (HepG2) | Activity [2] | Activity (KB) | Activity (SK-MEL)
Non-toxic: Activity [1] | Activity (Vero) | Activity (SW1353 [3])

COc1c(O)cc2oc(-c3ccccc3)cc(=O)c2c1O [OROXYLIN A]
> 50 µM: IC50 (SW1353 [5])
Not Active: IC50 (HL-60 [4]; hl-60)
inactive: Activity (BT-549) | Activity (SK-OV-3) | Activity (HepG2) | Activity [2] | Activity (KB) | Activity (SK-MEL)
Non-toxic: Activity [1] | Activity (Vero) | Activity (SW1353 [3])

CC[C@H](CC[C@@H](C)[C@H]1CC[C@H]2[C@@H]3CC=C4C[C@@H](O)CC[C@]4(C)[C@H]3CC[C@]12C)C(C)C [BETA-SITOSTEROL]
Non-toxic: Activity [1] | Activity (Vero) | Activity (SW1353 [3])
inactive: Activity (BT-549) | Activity (SK-OV-3) | Activity (HepG2) | Activity [2] | Activity (KB) | Activity (SK-MEL)

O=C1C[C@@H](c2ccccc2)Oc2cc(O)cc(O)c21 [PINOCEMBRIN]
Non-toxic: Activity [1] | Activity (Vero) | Activity (SW1353 [3])
inactive: Activity (BT-549) | Activity (SK-OV-3) | Activity (HepG2) | Activity [2] | Activity (KB) | Activity (SK-MEL)

COc1c(O)cc(O)c2c(=O)cc(-c3ccccc3)oc12 [WOGONIN]
Non-toxic: Activity [1] | Activity (Vero) | Activity (SW1353 [3])
inactive: Activity (BT-549) | Activity (SK-OV-3) | Activity (HepG2) | Activity [2] | Activity (KB) | Activity (SK-MEL)
Not Active: Activity (HL-60 [6])
39 µM: IC50 (SW1353 [5])

COc1ccccc1-c1cc(=O)c2c(O)cc(O)c(OC)c2o1
Non-toxic: Activity [1] | Activity (Vero) | Activity (SW1353 [3])
inactive: Activity (BT-549) | Activity (SK-OV-3) | Activity (HepG2) | Activity [2] | Activity (KB) | Activity (SK-MEL)

CC(C)=CC(=O)O[C@H]1Cc2cc3ccc(=O)oc3cc2OC1(C)C [DECURSIN]
Non-toxic: Activity [1] | Activity (Vero) | Activity (SW1353 [3])
inactive: Activity (BT-549) | Activity (SK-OV-3) | Activity (HepG2) | Activity [2] | Activity (KB) | Activity (SK-MEL)

CC1(C)CC[C@]2(C(=O)O)CC[C@]3(C)C(=CC[C@@H]4[C@@]5(C)CC[C@@H](O)[C@](C)(CO)[C@@H]5CC[C@]43C)[C@@H]2C1 [SCUTELLARIC ACID]
Non-toxic: Activity [1] | Activity (Vero) | Activity (SW1353 [3])
inactive: Activity (BT-549) | Activity (SK-OV-3) | Activity (HepG2) | Activity [2] | Activity (KB) | Activity (SK-MEL)

CC[C@H](CC[C@@H](C)[C@H]1CC[C@H]2[C@@H]3CC=C4C[C@@H](O[C@@H]5O[C@H](CO)[C@@H](O)[C@H](O)[C@H]5O)CC[C@]4(C)[C@H]3CC[C@]12C)C(C)C [SITOGLUSIDE]
Non-toxic: Activity [1] | Activity (Vero) | Activity (SW1353 [3])
inactive: Activity (BT-549) | Activity (SK-OV-3) | Activity (HepG2) | Activity [2] | Activity (KB) | Activity (SK-MEL)

O=c1cc(-c2ccccc2)oc2cc(O)cc(O)c12 [CHRYSIN]
Not Active: IC50 (HL-60 [4]; hl-60)
Non-toxic: Activity [1] | Activity (Vero) | Activity (SW1353 [3])
33 µM: IC50 (SW1353 [5])
inactive: Activity (BT-549) | Activity (SK-OV-3) | Activity (HepG2) | Activity [2] | Activity (KB) | Activity (SK-MEL)

COc1c(O)cc2c(c1O)C(=O)C[C@@H](c1ccccc1)O2 [DIHYDROOROXYLIN A]
inactive: Activity (BT-549) | Activity (SK-OV-3) | Activity (HepG2) | Activity [2] | Activity (KB) | Activity (SK-MEL)
Non-toxic: Activity [1] | Activity (Vero) | Activity (SW1353 [3])

CC(C)=CC(=O)O[C@H]1C(=O)c2cc3ccc(=O)oc3cc2OC1(C)C [SCUTEFLORIN A]
inactive: Activity (BT-549) | Activity (SK-OV-3) | Activity (HepG2) | Activity [2] | Activity (KB) | Activity (SK-MEL)
Non-toxic: Activity [1] | Activity (Vero) | Activity (SW1353 [3])

CCCCCCCCCCCCCCCC(=O)O [PALMITIC ACID]
Non-toxic: Activity [1] | Activity (Vero) | Activity (SW1353 [3])
inactive: Activity (BT-549) | Activity (SK-OV-3) | Activity (HepG2) | Activity [2] | Activity (KB) | Activity (SK-MEL)

O=C1O[C@H]([C@@H](O)CO)C(O)=C1O [ASCORBIC ACID]
0.01 µM: IC50 (HL-60 [4]; Homo sapiens, HL-60, read-out: IC50)

C[C@@H]1CC[C@]2(C(=O)O)CC[C@]3(C)C(=CC[C@@H]4[C@@]5(C)CC[C@H](O)C(C)(C)[C@@H]5CC[C@]43C)[C@@H]2[C@]1(C)O [POMOLIC ACID]
Non-toxic: Activity [1] | Activity (Vero) | Activity (SW1353 [3])
inactive: Activity (BT-549) | Activity (SK-OV-3) | Activity (HepG2) | Activity [2] | Activity (KB) | Activity (SK-MEL)

C/C=C(/C)C(=O)O[C@H]1C(=O)c2cc3ccc(=O)oc3cc2OC1(C)C [SCUTEFLORIN B]
inactive: Activity (BT-549) | Activity (SK-OV-3) | Activity (HepG2) | Activity [2] | Activity (KB) | Activity (SK-MEL)
Non-toxic: Activity [1] | Activity (Vero) | Activity (SW1353 [3])

C=C(C)[C@@H]1CC[C@]2(C)CC[C@]3(C)[C@H](CC[C@@H]4[C@@]5(C)CC[C@H](O)C(C)(C)[C@@H]5CC[C@]43C)[C@@H]12 [LUPEOL]
inactive: Activity (BT-549) | Activity (SK-OV-3) | Activity (HepG2) | Activity [2] | Activity (KB) | Activity (SK-MEL)
Non-toxic: Activity [1] | Activity (Vero) | Activity (SW1353 [3])

C=C1C(=O)O[C@@H]2C3O[C@]3(C)CC/C=C(\C)CC[C@@H]12 (some centres not stated)
4.1 µM: IC50 (SW1353 [5])

— ChEMBL document CHEMBL1152395, “Scuteflorins A and B, dihydropyranocoumarins from Scutellaria lateriflora” (J Nat Prod, 2009)
